Measured values gathered from unrelated publications.
Target: 3-phosphoinositide-dependent protein kinase 1 (PDPK1, Homo sapiens, UniProt O15530)

With `O=C(CSc1nc2nccnc2c(=O)n1CCc1ccccc1)Nc1nccs1` the inhibition was 11% (enzyme activity, inhibitor; 10 µM).
With `CCCCNc1ncc2c(-c3ccc(F)cc3)nn(C[C@H]3CC[C@H](N)CC3)c2n1` the inhibition was 7.1% (target engagement in cells, inhibitor, chemoproteomics; 20 mM).
The inhibition of `COc1cc2ncnc(Nc3ccc(Oc4ccccc4)cc3C)c2cc1OC` is reported as -2% (enzyme activity, inhibitor; 1 µM).
`CN(C)C1CCN(CC#Cc2nn(C3CCCC3)c3nc(NCc4ccccc4)ncc23)C1` (centres unmarked) gave an inhibition of 3% (enzyme activity, inhibitor, FRET; 10 µM).
With `C=CC(=O)Nc1cc(Nc2nccc(Nc3cc(Cl)c(F)cc3C(C)(C)O)n2)c(OC)cc1N1CC[C@@H](N(C)C)C1` the inhibition was -2% (enzyme activity, inhibitor; 1 µM).
The inhibition of `CSc1nc(C)c(-c2ccnc(Nc3ccc(N4CCOCC4)cc3)c2)[nH]1` is reported as 41.3% (enzyme activity, inhibitor; 10 µM).
`Cc1ccc(Nc2nccc(N(C)c3ccc4c(C)n(C)nc4c3)n2)cc1S(N)(=O)=O` has an inhibition of 34% (enzyme activity, inhibitor; 10 µM).
`COc1cccc2c(NCc3ccccc3)nc(-n3c(N)nc4ccccc43)nc12` gave an inhibition of -5.3% (target engagement in cells, inhibitor, chemoproteomics; 20 mM).
`CCN(CC)CCNC(=O)c1c(C)[nH]c(/C=C2\C(=O)Nc3ccc(F)cc32)c1C` gave an inhibition of 71% (binding, competition with immobilised ligand; 10 µM).
`Nc1ncc2cc(-c3c(Cl)cccc3-c3cccnc3)c(N3C[C@@H]4[C@@H](N)[C@@H]4C3)nc2n1` has an inhibition of 0% (enzyme activity, inhibitor, FRET; 25 µM).
`CNC(=O)c1cc(Oc2ccc(NC(=O)Nc3ccc(Cl)c(C(F)(F)F)c3)cc2)ccn1` has an inhibition of 8% (enzyme activity, inhibitor; 10 µM).
